The values below come from paper PMC9476936 (ACS Pharmacology & Translational Science, 2021).

One series concerns ABCB1. As to conditions: cited from earlier work.
The target of series [1] is T1, human ABCB1 (Homo sapiens, UniProt P08183). Format: biochemical.
Series [2] deals with T2, human ABCG2 (Homo sapiens, UniProt Q9UNQ0).
T2 sequence (Q9UNQ0 1-655): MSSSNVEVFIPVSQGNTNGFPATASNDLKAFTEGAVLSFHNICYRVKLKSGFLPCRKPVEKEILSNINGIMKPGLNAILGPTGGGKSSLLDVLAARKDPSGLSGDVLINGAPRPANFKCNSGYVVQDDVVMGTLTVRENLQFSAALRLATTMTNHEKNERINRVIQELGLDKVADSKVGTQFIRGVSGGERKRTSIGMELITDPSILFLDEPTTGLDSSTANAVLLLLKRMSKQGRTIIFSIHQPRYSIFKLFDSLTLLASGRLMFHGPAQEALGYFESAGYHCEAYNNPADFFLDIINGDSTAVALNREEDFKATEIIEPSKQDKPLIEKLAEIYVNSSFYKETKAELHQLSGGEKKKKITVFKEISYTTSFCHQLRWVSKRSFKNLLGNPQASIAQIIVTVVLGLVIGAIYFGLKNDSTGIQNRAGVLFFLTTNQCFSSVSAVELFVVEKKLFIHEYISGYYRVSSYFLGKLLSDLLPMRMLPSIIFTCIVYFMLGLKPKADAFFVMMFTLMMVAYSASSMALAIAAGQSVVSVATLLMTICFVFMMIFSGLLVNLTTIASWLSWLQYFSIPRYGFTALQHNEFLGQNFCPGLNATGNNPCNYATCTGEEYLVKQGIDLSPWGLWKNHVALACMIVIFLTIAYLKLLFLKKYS
Briefly: Vanadate. Format: biochemical. As to conditions: read-out: IC50 for ATPase activity of ABCG2; light activation (+hv) 690 nm, 0.05 J/cm2, 50 mW/cm2; membrane vesicles.

Series [3] concerns the target T1, human ABCB1. Format: biochemical. The source holds these as a separate data set.
The target of series [4] is T1, human ABCB1. Format: biochemical. This is another data set of the same source.
In series [5] the target is T1, human ABCB1. Format: biochemical. As to conditions: 2 μM BPD, 690 nm.
The target in series [6] is T2, human ABCG2. Format: biochemical. A digest of the protocol:
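Human ABCG2 (N-terminal His10) vesicles from baculovirus-infected High Five cells; 35 μg protein/50 μL in MES-Tris pH 6.8 buffer with 2 mM DTT. Photosensitizer (0–20 μM) added at 37 °C for 3 min, then 690 nm light (0–5 J/cm2, 50 mW/cm2). Fixed 0.5 J/cm2 for the dose series; fixed 2 μM for the fluence series. Denatured at 37 °C for 20 min, 7% Tris-acetate gel, 10 μg/lane, colloidal blue stain, densitometry.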

The mark [7] stands for this setting: 2 μM BPD, light fluence increased from 0 to 5 J/cm2.
[8] abbreviates: BPD 20 μM + light 690 nm, 5 J/cm2, 50 mW/cm2.

Where two headings read alike, the source gives them in different places.

T1 sequence (P08183 whole entry): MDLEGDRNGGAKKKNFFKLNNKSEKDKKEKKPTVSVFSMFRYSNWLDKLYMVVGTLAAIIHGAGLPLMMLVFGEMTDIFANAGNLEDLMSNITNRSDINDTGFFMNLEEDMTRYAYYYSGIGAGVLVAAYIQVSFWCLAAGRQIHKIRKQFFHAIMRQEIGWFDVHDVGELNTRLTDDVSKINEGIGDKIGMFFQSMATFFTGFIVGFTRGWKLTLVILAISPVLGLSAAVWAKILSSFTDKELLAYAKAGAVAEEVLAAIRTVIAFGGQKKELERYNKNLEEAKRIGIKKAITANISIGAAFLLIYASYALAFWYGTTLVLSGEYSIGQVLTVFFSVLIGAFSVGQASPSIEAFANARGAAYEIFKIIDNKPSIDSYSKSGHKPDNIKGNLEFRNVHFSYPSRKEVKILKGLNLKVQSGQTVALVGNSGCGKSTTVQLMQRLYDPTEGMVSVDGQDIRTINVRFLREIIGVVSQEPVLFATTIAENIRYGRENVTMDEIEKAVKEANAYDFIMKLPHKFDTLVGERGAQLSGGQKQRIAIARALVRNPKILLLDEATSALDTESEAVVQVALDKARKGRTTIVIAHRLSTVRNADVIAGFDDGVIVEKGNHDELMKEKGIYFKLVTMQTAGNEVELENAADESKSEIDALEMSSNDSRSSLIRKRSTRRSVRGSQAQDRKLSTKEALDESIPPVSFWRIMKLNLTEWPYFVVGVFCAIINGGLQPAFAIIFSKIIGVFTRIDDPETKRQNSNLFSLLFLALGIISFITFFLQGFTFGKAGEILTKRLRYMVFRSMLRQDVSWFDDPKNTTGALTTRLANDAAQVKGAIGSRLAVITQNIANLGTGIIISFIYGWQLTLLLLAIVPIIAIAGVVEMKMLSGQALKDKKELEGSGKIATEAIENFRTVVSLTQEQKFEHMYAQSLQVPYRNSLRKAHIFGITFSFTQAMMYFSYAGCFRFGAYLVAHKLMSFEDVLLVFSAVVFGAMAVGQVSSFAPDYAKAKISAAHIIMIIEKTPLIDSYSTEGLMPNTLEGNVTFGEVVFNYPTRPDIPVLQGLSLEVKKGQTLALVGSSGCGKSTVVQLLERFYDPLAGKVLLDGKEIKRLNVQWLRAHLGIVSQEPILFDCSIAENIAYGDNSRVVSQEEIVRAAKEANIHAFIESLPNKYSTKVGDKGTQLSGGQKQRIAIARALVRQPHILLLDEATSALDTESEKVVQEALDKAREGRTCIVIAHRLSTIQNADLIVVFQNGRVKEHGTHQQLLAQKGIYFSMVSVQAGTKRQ

On to `COc1cc2c(cc1OC)CN(CCc1ccc(NC(=O)c3cccc4c(=O)c5cccc(OC)c5[nH]c34)cc1)CC2` [elacridar], for which the “concentrations inhibiting both drug transport and ATPase activity of ABCB1” value in the series with ABCB1 is recorded as “sub-micromolar concentrations”.
With `COc1cc2c(cc1OC)CN(CCc1ccc(NC(=O)c3cc(OC)c(OC)cc3NC(=O)c3cnc4ccccc4c3)cc1)CC2` [tariquidar], the “concentrations inhibiting both drug transport and ATPase activity of ABCB1” value in the series with ABCB1 is recorded as “sub-micromolar concentrations”.
With `O[C@@H](COc1cccc2ncccc12)CN1CCN([C@@H]2c3ccccc3[C@@H]3[C@H](c4ccccc42)C3(F)F)CC1` [zosuquidar], the “concentrations inhibiting both drug transport and ATPase activity of ABCB1” value in the series with ABCB1 was “sub-micromolar concentrations”.
What is called IC50 is the concentration needed to halve the response being measured. In the case of benzoporphyrin derivative [BPD], the “reduction of ATPase activity of ABCB1 in nanodiscs” value at human ABCB1 [1] (absence of light activation) was found to be 51.7 ± 5.3%; at human ABCB1 [1] (light activation 690 nm, 0.05 J/cm2, 50 mW/cm2), 97.3 ± 1.3%. Moreover, the concentration for half-maximal inhibition (IC50) on human ABCG2 [2] turned out to be 800 ± 100 nM; at human ABCB1 [3] (read-out: IC50 for ATPase activity of ABCB1, light activation (+hv) 690 nm, 0.05 J/cm2, 50 mW/cm2, membrane vesicles), 700 ± 100 nM. The “further reduction of ATPase activity of ABCB1 by light activation” value on human ABCB1 [3] (+hv 690 nm, 0.05 J/cm2, 50 mW/cm2 versus −hv, stated jointly for ABCB1 and ABCG2) was “up to 12 fold”. Moreover, the “reduction of monomeric ABCB1 band intensity” value on human ABCB1 [4] (setting [7]) worked out at 9.1 fold. For the same compound, the “BPD concentration at which ABCB1 aggregation bands became evident” value at human ABCB1 [4] (0.5 J/cm2, 690 nm) was “higher than 0.5 μM”. At human ABCB1 [4] (setting [8]), the “band corresponding to monomeric ABCB1” value is “disappeared”. At human ABCB1 [4] (BPD alone 20 μM, no light), the “intensity of protein band of monomeric (non-aggregated) ABCB1” value is “did not alter”. Moreover, the “disappearance of protein band corresponding to monomeric ABCB1 in nanodiscs” value at human ABCB1 [5] (50 mW/cm2, 0.5 J/cm2) came to 49.0 ± 2.6%; at human ABCB1 [5] (50 mW/cm2, 5 J/cm2), 88.0 ± 3.5%. The “reduction of monomeric ABCG2 band intensity” value on human ABCG2 [6] (setting [7]) is 5.4 fold. Also, the “BPD concentration at which ABCG2 aggregation bands became evident” value on human ABCG2 [6] (0.5 J/cm2, 690 nm) is on record as “higher than 0.5 μM”. Besides, the “band corresponding to monomeric ABCG2” value on human ABCG2 [6] (setting [8]) is recorded as “disappeared”. Further, the “intensity of protein band of monomeric (non-aggregated) ABCG2” value on human ABCG2 [6] (BPD alone 20 μM, no light) was “did not alter”.
